Reference: ChEMBL document CHEMBL1132771, “Analogues of SB-203207 as inhibitors of tRNA synthetases” (Bioorg Med Chem Lett, 2000)
≈ marks a conversion by molar mass, not a printed value. Calls of active or inactive are those of the source. The rule behind the calls is not given here.

Key:
[1] = molecular target: T1, Isoleucine--tRNA ligase (Staphylococcus aureus) (UniProt P41972); experiment: Compound (100 uM) was evaluated for its inhibitory activity against Isoleucyl-tRNA synthetase from staphylococcus aureus WCUH29
T1 sequence (whole entry): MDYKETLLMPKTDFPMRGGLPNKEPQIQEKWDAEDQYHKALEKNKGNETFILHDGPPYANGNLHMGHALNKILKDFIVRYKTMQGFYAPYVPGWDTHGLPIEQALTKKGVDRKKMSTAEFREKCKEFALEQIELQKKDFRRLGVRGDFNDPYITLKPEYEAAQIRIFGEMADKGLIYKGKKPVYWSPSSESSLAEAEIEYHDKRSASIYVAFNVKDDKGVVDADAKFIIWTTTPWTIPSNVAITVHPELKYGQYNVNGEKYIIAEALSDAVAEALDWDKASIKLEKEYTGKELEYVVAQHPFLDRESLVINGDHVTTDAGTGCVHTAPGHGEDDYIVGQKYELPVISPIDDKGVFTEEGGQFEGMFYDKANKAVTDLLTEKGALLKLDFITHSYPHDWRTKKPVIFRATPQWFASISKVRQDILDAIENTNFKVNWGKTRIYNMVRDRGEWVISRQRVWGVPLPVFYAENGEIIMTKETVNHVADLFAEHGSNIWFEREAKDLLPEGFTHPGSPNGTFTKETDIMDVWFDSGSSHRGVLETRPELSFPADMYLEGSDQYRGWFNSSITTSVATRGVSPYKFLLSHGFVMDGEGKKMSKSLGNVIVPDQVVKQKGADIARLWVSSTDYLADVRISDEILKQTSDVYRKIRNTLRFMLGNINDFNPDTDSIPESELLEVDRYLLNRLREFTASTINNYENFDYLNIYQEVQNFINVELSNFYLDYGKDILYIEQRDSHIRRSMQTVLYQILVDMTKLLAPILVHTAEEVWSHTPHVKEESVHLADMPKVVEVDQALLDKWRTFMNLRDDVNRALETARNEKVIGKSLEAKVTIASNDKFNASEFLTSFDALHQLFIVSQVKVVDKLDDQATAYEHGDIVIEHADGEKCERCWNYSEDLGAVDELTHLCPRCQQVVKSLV

[2] = molecular target: T2, Isoleucyl-tRNA synthetase (Rattus norvegicus) (UniProt O35880); experiment: Compound (100 uM) was evaluated for its inhibitory activity against Isoleucyl-tRNA synthetase from rat liver
T2 sequence (whole entry): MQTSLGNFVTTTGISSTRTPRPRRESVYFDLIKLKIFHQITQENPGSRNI

Staphylococcus aureus [3] = experiment: Compound (100 uM) was evaluated for its inhibitory activity against VRS (valyl tRNA synthetase) from staphylococcus aureus WCUH29; no inhibition
[4] = tested on: Leucine--tRNA ligase (Staphylococcus aureus); experiment: Compound (100 uM) was evaluated for its inhibitory activity against Leucyl-tRNA synthetase from staphylococcus aureus WCUH29
Escherichia coli [5] = experiment: Compound was evaluated for the antibacterial activity against Escherichia coli 120 AcrAB-; assay type: functional
Outline: (§1)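 Broth microdilution MIC. Compounds in DMSO, diluted 1:10 in water to a 256 µg mL-1 stock, then serially diluted in supplemented cation-adjusted Mueller Hinton broth. Each well received an equal volume of isolate suspension (~1 × 10^6 cfu mL-1). Final concentrations were 0.06–64 µg mL-1. Plates were incubated at 35 °C in ambient air for 18–24 h, and the MIC was read with a mirror reader.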

Escherichia coli [6] = experiment: Compound was evaluated for the antibacterial activity against Escherichia coli 763 AcrABEFD; assay type: functional; outline: as §1
Enterococcus faecalis [7] = experiment: Compound was evaluated for the antibacterial activity against Enterococcus faecalis 1; assay type: functional; outline: as §1
Enterococcus faecalis [8] = experiment: Compound was evaluated for the antibacterial activity against Enterococcus faecalis 7; assay type: functional; outline: as §1
Haemophilus influenzae [9] = experiment: Compound was evaluated for the antibacterial activity against Haemophilus influenzae NEMC1; assay type: functional; outline: as §1
Haemophilus influenzae [10] = experiment: Compound was evaluated for the antibacterial activity against Haemophilus influenzae Q1; assay type: functional; outline: as §1
Isoleucine--tRNA ligase = molecular target: T3, Isoleucine--tRNA ligase (Staphylococcus aureus, UniProt P41972); experiment: Compound was evaluated for its inhibitory activity against Isoleucyl-tRNA synthetase from staphylococcus aureus WCUH29
T3 sequence (P41972 whole entry): T1 sequence (whole entry)

[11] = molecular target: T4, Isoleucyl-tRNA synthetase (Rattus norvegicus, UniProt O35880); experiment: Compound was evaluated for its inhibitory activity against Isoleucyl-tRNA synthetase from rat liver
T4 sequence (O35880 whole entry): T2 sequence (whole entry)

Moraxella catarrhalis = experiment: Compound was evaluated for the antibacterial activity against Moraxella catarrhalis 1502; assay type: functional; outline: as §1
Staphylococcus aureus [12] = experiment: Compound was evaluated for the antibacterial activity against Staphylococcus aureus WCUH 29; assay type: functional; outline: as §1
Staphylococcus aureus [13] = experiment: Compound was evaluated for the antibacterial activity against Staphylococcus aureus oxford; assay type: functional; outline: as §1
Streptococcus pneumoniae [14] = experiment: Compound was evaluated for the antibacterial activity against Streptococcus pneumoniae 1629; assay type: functional; outline: as §1
Streptococcus pneumoniae [15] = experiment: Compound was evaluated for the antibacterial activity against Streptococcus pneumoniae ERY2; assay type: functional; outline: as §1
Streptococcus pneumoniae [16] = experiment: Compound was evaluated for the antibacterial activity against Streptococcus pneumoniae N1387; assay type: functional; outline: as §1
[17] = Compound was evaluated for its inhibitory activity against VRS (valyl tRNA synthetase) from staphylococcus aureus WCUH29
[18] = tested on: Leucine--tRNA ligase (Staphylococcus aureus); experiment: Compound (100 uM) was evaluated for its inhibitory activity against Leucyl-tRNA synthetase from staphylococcus aureus WCUH29; no inhibition
Staphylococcus aureus [19] = experiment: Compound (10 uM) was evaluated for its inhibitory activity against VRS (valyl tRNA synthetase) from staphylococcus aureus WCUH29; no inhibition
[20] = tested on: Leucine--tRNA ligase (Staphylococcus aureus); experiment: Compound (10 uM) was evaluated for its inhibitory activity against Leucyl-tRNA synthetase from staphylococcus aureus WCUH29; no inhibition
Staphylococcus aureus [21] = experiment: Compound (100 uM) was evaluated for its inhibitory activity against VRS (valyl tRNA synthetase) from staphylococcus aureus WCUH29

Q: With CC[C@H](C)CC(=O)NS(=O)(=O)CC(=O)N[C@]1(C(=O)OC)[C@@H]2CN(C)C=C(C(N)=O)[C@@H]2C[C@@H]1O as the molecule, how does the inhibition [1] read?
A: 23%

Q: And the inhibition [2]?
A: 25%

Q: What about the inhibition (Staphylococcus aureus [3]) of the same molecule?
A: inactive

Q: And the inhibition [4]?
A: 13%

Q: Which MIC (Escherichia coli [5]) does the source give for CC(C)C[C@H](N)C(=O)NS(=O)(=O)CC(=O)N[C@]1(C(=O)O)[C@@H]2CN(C)C=C(C(N)=O)[C@@H]2C[C@@H]1O here?
A: > 64 µg/mL

Q: And the MIC (Escherichia coli [6])?
A: > 64 µg/mL

Q: And the MIC (Enterococcus faecalis [7])?
A: > 64 µg/mL

Q: What about the MIC (Enterococcus faecalis [8]) of the same molecule?
A: > 64 µg/mL

Q: And the MIC (Haemophilus influenzae [9])?
A: 64 µg/mL (≈ 131 µM)

Q: And the MIC (Haemophilus influenzae [10])?
A: 64 µg/mL (≈ 131 µM)

Q: And the IC50 (Isoleucine--tRNA ligase)?
A: 910 nM

Q: And the IC50 [11]?
A: 68 nM

Q: What about the MIC (Moraxella catarrhalis) of the same molecule?
A: > 64 µg/mL

Q: What about the MIC (Staphylococcus aureus [12]) of the same molecule?
A: > 64 µg/mL

Q: And the MIC (Staphylococcus aureus [13])?
A: > 64 µg/mL

Q: What about the MIC (Streptococcus pneumoniae [14]) of the same molecule?
A: 32 µg/mL (≈ 65.4 µM)

Q: What about the MIC (Streptococcus pneumoniae [15]) of the same molecule?
A: 16 µg/mL (≈ 32.7 µM)

Q: And the MIC (Streptococcus pneumoniae [16])?
A: 64 µg/mL (≈ 131 µM)

Q: What about the IC50 [17] of the same molecule?
A: 290 nM

Q: For CC[C@H](C)CC(=O)NS(=O)(=O)CC(=O)N[C@@]1(C(=O)OC)[C@@H](OC(=O)C[C@@H](C)CC)C[C@H]2C(C(N)=O)=CN(C)C[C@H]21, which inhibition [1] is on record?
A: 18%

Q: And the inhibition [2]?
A: 9%

Q: And the inhibition (Staphylococcus aureus [3])?
A: inactive

Q: And the inhibition [18]?
A: inactive

Q: What does the source list for CC[C@H](C)[C@H](N)C(=O)NS(=O)(=O)CC(=O)N[C@]1(C(=O)OCc2ccccc2)[C@@H]2CN(C)C=C(C(N)=O)[C@@H]2C[C@@H]1O?
A: IC50 (Isoleucine--tRNA ligase): 120 nM; IC50 [11]: 25 nM; inhibition (Staphylococcus aureus [19]): inactive; inhibition [20]: inactive

Q: With CC[C@H](C)[C@H](N)C(=O)NS(=O)(=O)CC(=O)N[C@]1(C(=O)OC)[C@@H]2CN(C)C=C(C(N)=O)[C@@H]2C[C@@H]1O as the molecule, how does the IC50 (Isoleucine--tRNA ligase) read?
A: 60 nM

Q: And the IC50 [11]?
A: 17 nM

Q: And the inhibition (Staphylococcus aureus [21])?
A: 40%

Q: Which IC50 (Isoleucine--tRNA ligase) does the source give for CC[C@H](C)CC(=O)NS(=O)(=O)CC(=O)N[C@]1(C(=O)O)[C@@H]2CN(C)C=C(C(N)=O)[C@@H]2C[C@@H]1O here?
A: 3270 nM

Q: And the IC50 [11]?
A: 22300 nM

Q: And the inhibition (Staphylococcus aureus [3])?
A: inactive

Q: What does the source list for CC[C@H](C)CC(=O)NS(=O)(=O)CC(=O)N[C@@]1(C(=O)OCc2ccccc2)[C@@H](OC(=O)C[C@@H](C)CC)C[C@H]2C(C(N)=O)=CN(C)C[C@H]21?
A: inhibition [1]: 19%; inhibition [2]: 20%; inhibition (Staphylococcus aureus [3]): 6%; inhibition [18]: inactive

Q: Which results are given for CC[C@H](C)[C@H](NC(=O)OCc1ccccc1)C(=O)NS(=O)(=O)CC(=O)N[C@@]1(C(=O)OC)[C@@H](OC(=O)[C@@H](NC(=O)OCc2ccccc2)[C@@H](C)CC)C[C@H]2C(C(N)=O)=CN(C)C[C@H]21?
A: inhibition [1]: 46%; IC50 [11]: 500 nM; inhibition (Staphylococcus aureus [3]): inactive; inhibition [18]: inactive

Q: Which results are given for CC[C@H](C)[C@H](N)C(=O)NS(=O)(=O)CC(=O)N[C@]1(C(=O)O)[C@@H]2CN(C)C=C(C(N)=O)[C@@H]2C[C@@H]1O?
A: MIC (Escherichia coli [5]): > 64 µg/mL; MIC (Escherichia coli [6]): > 64 µg/mL; MIC (Enterococcus faecalis [7]): > 64 µg/mL; MIC (Enterococcus faecalis [8]): > 64 µg/mL; MIC (Haemophilus influenzae [9]): 64 µg/mL (≈ 131 µM); MIC (Haemophilus influenzae [10]): 64 µg/mL (≈ 131 µM); IC50 (Isoleucine--tRNA ligase): 14 nM; IC50 [11]: 4.2 nM; MIC (Moraxella catarrhalis): > 64 µg/mL; MIC (Staphylococcus aureus [12]): > 64 µg/mL; MIC (Staphylococcus aureus [13]): > 64 µg/mL; MIC (Streptococcus pneumoniae [14]): > 64 µg/mL; MIC (Streptococcus pneumoniae [15]): 64 µg/mL (≈ 131 µM); MIC (Streptococcus pneumoniae [16]): > 64 µg/mL; IC50 [17]: 126 nM

Q: With CC(C)[C@H](N)C(=O)NS(=O)(=O)CC(=O)N[C@]1(C(=O)O)[C@@H]2CN(C)C=C(C(N)=O)[C@@H]2C[C@@H]1O as the molecule, how does the IC50 (Isoleucine--tRNA ligase) read?
A: 37 nM

Q: And the IC50 [11]?
A: 2.9 nM

Q: What about the IC50 [17] of the same molecule?
A: 30 nM

Q: With CC[C@H](C)CC(=O)NS(=O)(=O)CC(=O)N[C@@]1(C(=O)O)[C@@H](OC(=O)C[C@@H](C)CC)C[C@H]2C(C(N)=O)=CN(C)C[C@H]21 as the molecule, how does the IC50 (Isoleucine--tRNA ligase) read?
A: 14600 nM

Q: What about the IC50 [11] of the same molecule?
A: 6100 nM

Q: What about the inhibition (Staphylococcus aureus [21]) of the same molecule?
A: 65%
